Compound activity as filed in PubChem BioAssay.
HCV core dimer = inhibitors of HCV core protein dimerization, primary screen, biochemical, TR-FRET, high-throughput; inhibition, % at 5 µM; actives 0.33% (n = 300,000); TR-FRET GST/Flag-core106 dimerization, 1536-well;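 active means inhibition above the mean of all tested compounds plus 3 SD, set per screening campaign, cut at about 45% in these data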
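Assay system – GST-tagged and Flag-tagged HCV core protein residues 1-106 · Quantity – core106 proteins, GST 13.5 nM and Flag 17 nM · Benchmarks – unlabelled core106 and no-GST-core106 wells · Read-out basis – percent inhibition of core106 dimerization signal · Detection – time-resolved FRET, ex 340 nm, em 617 and 671 nm · Schedule – 4 h at 22.5 °C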
TAAR1 ag = human TAAR1 agonists, primary screen, Fluo-8 calcium fluorescence, CHO RD-HGA16 cells | vehicle wells 0%, saturating PEA agonist 100% | Trace amine-associated receptor 1 (Homo sapiens), Q96RJ0 | actives 0.99% (n = 360,000) | activation, % at 3 µM | AID 624467, 2012;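 active means activation above the mean activation of all test compounds in the run plus 3 SD, cut at about 38% in these data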
Target sequence (Q96RJ0 whole entry, looked up): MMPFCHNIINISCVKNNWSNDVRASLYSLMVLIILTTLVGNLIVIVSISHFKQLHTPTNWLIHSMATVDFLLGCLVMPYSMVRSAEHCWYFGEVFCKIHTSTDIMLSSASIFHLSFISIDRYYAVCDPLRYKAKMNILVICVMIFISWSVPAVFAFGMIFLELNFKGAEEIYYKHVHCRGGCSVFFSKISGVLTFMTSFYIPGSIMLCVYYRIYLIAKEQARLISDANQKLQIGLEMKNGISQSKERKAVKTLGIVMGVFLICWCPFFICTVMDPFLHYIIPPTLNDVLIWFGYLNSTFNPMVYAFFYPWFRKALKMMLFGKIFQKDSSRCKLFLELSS
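Benchmarks: low control DMSO, high control PEA (EC100); System: CHO RD-HGA16 cells carrying human TAAR1 plus Gα16; Detection: Fluo-8 fluorescence, 5 s baseline then 140 s kinetic read; Schedule: 17-24 h plating, Fluo-8 75 min 37 °C, 30 min RT; Read-out basis: % activation from peak over basal fluorescence ratio, DMSO-to-PEA scaled.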
NS3 helicase inh = inhibitors of HCV NS3 helicase, primary screen, biochemical, Cy5 molecular beacon fluorescence; actives 0.56% (n = 290,000); inhibition, % at 10.9 µM; NS3 helicase DNA unwinding; Hepatitis C virus NS3 helicase;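 active means inhibition above the mean of all tested compounds plus 3 SD, set per campaign, cut at about 35% in these data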;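 further: 0% = DMSO wells and 100% = thioflavine S control wells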
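System: NS3 helicase fragment of HCV / Schedule: 1 h at 25 °C / Control set: DMSO alone as 0% and 110 µM thioflavine S as 100% / Reagent: Cy5/quencher beacon DNA duplex and ATP to start / Technique: Cy5 fluorescence / Replication: singlicate / Evaluation: % inhibition of end-to-start signal ratio versus controls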
TAAR1 antagonist = human TAAR1 antagonists, primary screen, Fluo-8 calcium fluorescence, CHO RD-HGA16 cells | AID 624466, 2012 | Trace amine-associated receptor 1 (Homo sapiens), Q96RJ0 | antagonist | actives 1.5% (n = 360,000) | inhibition, % at 3 µM;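 active means inhibition above a per-plate cutoff, the mean inhibition of test compounds on that plate plus 3 SD, cut at about 49% in these data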;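 further: 0% = DMSO plus EC80 beta-PEA response and 100% = DMSO alone without agonist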
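Material: RD-HGA16 CHO cells with stable hTAAR1 and Gα16; Dosing: single nominal final test compound concentration of 3 µM; Schedule: seeding 17-24 h prior, 75-min 37 °C, 30-min RT dye loading; Detection: kinetic Fluo-8 calcium fluorescence measurement; Measure: % inhibition from peak post-agonist over basal fluorescence ratio; Benchmarks: vehicle and agonist controls.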
rCAG RNA binder = binders of r(CAG) RNA repeats, primary screen, biochemical, fluorescence; r(CAG) RNA repeat, TO-PRO-1 dye displacement fluorescence; inhibition, % at 3 µM; actives 1.3% (n = 370,000); AID 651821, 2012;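 active means inhibition above the plate cutoff, the mean of all test compounds on that plate plus 3 SD, cut at about 35% in these data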;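 further: 0% = DMSO alone and 100% = 100 µM mitoxantrone as full dye displacement; higher means more dye released from RNA so lower well fluorescence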
TAAR1 nonsel count = nonselective antagonists in TAAR1 counter-screen cells, counter-screen for hTAAR1 antagonist project, cell-based, fluorescence, calcium. shares compounds with TAAR1 antagonist. actives 77% (n = 2,400). inhibition, % at 3 µM. counterscreen cell line, antagonist mode; in the data active means inhibition above about 22%;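 further: CHO-Ga16 host cells stimulated with ATP at an EC80 level; 0% = agonist EC80 plus vehicle and 100% = vehicle without agonist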
TAAR1 antag conf = human TAAR1 antagonists, retest of hits, confirmation, cell-based, fluorescence; shares compounds with TAAR1 antagonist; TAAR1-expressing cells, fluorescence antagonist read-out; inhibition, % at 3 µM; actives 40% (n = 2,400); in the data active means inhibition above about 49%;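 further: CHO-Ga16 host cells challenged with agonist PEA near its EC80; 0% = agonist at EC80 plus vehicle and 100% = vehicle with no agonist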
Ga16 ag counter = calcium activation in Ga16-expressing cells, counter-screen for TAAR1 antagonist project, cell-based, fluorescence; shares compounds with TAAR1 antagonist; agonist counterscreen; activation, % at 3 µM; actives 18% (n = 2,400); AID 651953, 2012; in the data active means activation above about 12%;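 further: 0% = vehicle wells and 100% = saturating stimulus response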
TAAR1 ag count = TAAR1 activation by candidate antagonists – cell-based, fluorescence, counter-screen for TAAR1 antagonist project. activation, % at 3 µM. hTAAR1 cell line, agonist mode. actives 2% (n = 2,400). shares compounds with TAAR1 antagonist; in the data active means activation above about 37%;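 further: CHO cells stably expressing TAAR1 with calcium dye readout; 0% = DMSO vehicle and 100% = full agonist response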
Numbers without * were called inactive; x = not tested or not shown. Sampled rows, rich in hits. Any-hit rate of the full collection: about 3.7%.

SMILES | HCV core dimer | TAAR1 ag | NS3 helicase inh | TAAR1 antagonist | rCAG RNA binder | TAAR1 nonsel count | TAAR1 antag conf | Ga16 ag counter | TAAR1 ag count
CN(Cc1ccccc1)S(=O)(=O)c1ccc(NS(=O)(=O)Cc2ccccc2)cc1 | 6 | 11 | -11 | 55* | 33 | 35* | 52* | 9 | 6
CCCCNC(=O)C[C@H]1C[C@@]2(C(=O)OC)C(=C[C@H](C3CCCC3)O[C@@H]2C)N(CCC2=CCCCC2)C1=O | x | x | x | x | 4 | x | x | x | x
CC(C)(C)OC(=O)N(CCc1ccccc1)Cc1ccc(OCc2cccc(NC(=O)C3CCCC3)c2)cc1 | x | 4 | x | 8 | 7 | x | x | x | x
O=C(Nc1cccnc1)c1cc(-c2cccc(Br)c2)nc2ccccc12 | 14 | 2 | -15 | 65* | 3 | 27* | 47 | 5 | 5
CCC(=O)Nc1cccc(-c2nnc(-c3cccc(NC(=O)CC)c3)o2)c1 | -2 | 21 | -11 | 56* | 1 | 22* | 43 | 7 | 9
COc1cccc(-c2nnc(SCC(=O)OC(C)C)n2-c2ccc(Cl)cc2)c1 | x | x | x | x | 3 | x | x | x | x
COc1cc(O)c(C(C)=O)cc1OC | -9 | 7 | 5 | -8 | 4 | x | x | x | x
COc1ccccc1NC(=O)Cn1nnc(-c2ccccc2NC(=O)c2ccco2)n1 | 6 | 13 | 5 | 56* | 2 | 21 | 35 | 9 | 13
CN(C)S(=O)(=O)c1ccc(C(=O)Nc2nc(-c3cccs3)cs2)cc1 | 3 | 8 | 8 | 54* | 5 | 33* | 37 | 12* | 9
O=C1CN(C(=O)COC(=O)c2cccs2)c2ccccc2N1 | x | 1 | x | 61* | 2 | 12 | 1 | 2 | 2
C[C@H](O)[C@@H]1C(=O)N2CCc3c([nH]c4c(-c5ccccc5)cccc34)[C@@H]2C[C@@H]1N(C)C(=O)Nc1ccccc1 | x | 9 | x | 54* | 7 | 31* | 26 | 5 | 4
O=C(N/N=C/c1cn(-c2cccs2)nc1-c1ccccc1)c1ccccc1O | 20 | 11 | 7 | 75* | 31 | 55* | 60* | 13* | 10
Cc1ccc(Cl)cc1NC(=O)Nn1cnnc1 | 7 | 1 | -2 | 62* | -1 | 2 | -1 | 0 | 0
O=C(Nc1ccc(Cl)c(S(=O)(=O)N2CCOCC2)c1)c1ccc(Cl)nc1 | x | 24 | x | 67* | 0 | 32* | 52* | 12* | 15
COCCCN1C(=O)[C@H](CC(=O)NCc2cccs2)[C@]2(C(=O)OC)CCCCC=C12 | x | x | x | x | 5 | x | x | x | x
CN(CCc1ccccc1)C(=O)c1cc2ccccn2n1 | x | x | x | x | 0 | x | x | x | x
COc1ccc(-c2cc(C(=O)N3CCN(c4ncccn4)CC3)c3ccccc3n2)cc1 | x | 35 | x | 52* | 3 | 29* | 48 | 10 | 8
Nc1[nH]c2cc(C(F)(F)F)ccc2c1C(=O)NCc1ccc(F)cc1 | x | x | x | x | 5 | x | x | x | x
COc1ccc(CN2CCC(CNC(=O)Nc3ccccc3)CC2)cc1 | x | x | x | x | 0 | x | x | x | x
CN(C)c1ccc(C(C(=O)NCC2CCCO2)N(Cc2ccccc2)C(=O)c2snc(C(N)=O)c2N)cc1 (configuration not stated) | -1 | 22 | -9 | 65* | -2 | 33* | 57* | 13* | 16
Cc1c(C(=O)NCc2ccc(Cl)c(Cl)c2)sc(=O)n1Cc1ccc(S(C)(=O)=O)cc1 | x | 21 | x | 72* | 5 | 35* | 37 | 14* | 13
COC(=O)c1cccc(S(=O)(=O)N(Cc2ccco2)Cc2cc3cc(OC)ccc3[nH]c2=O)c1 | 3 | 19 | -1 | 58* | 3 | 24* | 59* | 10 | 28
COc1ccc(CNC(=O)C(c2cccc(C)c2)N(C(=O)c2csnn2)C2CC2)cc1 (configuration not stated) | 10 | 17 | -9 | 52* | -1 | 30* | 40 | 7 | 6
Cc1ccc(-c2cc(C(=O)NN=Cc3ccc(N(C)C)cc3)[nH]n2)cc1C | x | x | x | x | 15 | x | x | x | x
Cc1cc2c(c(=O)o1)[C@@]1(C(=O)N(C)c3ccccc31)C1=C(CC(C)(C)OC1=O)O2 | x | 1 | x | -12 | 1 | x | x | x | x
SMILES | HCV core dimer | TAAR1 ag | NS3 helicase inh | TAAR1 antagonist | rCAG RNA binder | TAAR1 nonsel count | TAAR1 antag conf | Ga16 ag counter | TAAR1 ag count
COc1ccc(Nc2cc(C)nc(NCc3ccccc3)n2)cc1 | -5 | 35 | -57 | -6 | 7 | x | x | x | x
CSc1nnc(N2C(=O)C(O)=C(C(=O)c3ccco3)C2c2ccccc2)s1 (configuration not stated) | -5 | 2 | 7 | -41 | 7 | x | x | x | x
O=C(Nc1ccc2c(c1)OCO2)N1CCC(c2nc3ccc(Cl)cc3[nH]2)CC1 | x | x | x | x | 5 | x | x | x | x
COc1cc(/C=C/C(=O)CC(=O)/C=C/c2ccc(O)c(OC)c2)ccc1O | 36 | 36 | 29 | 69* | 27 | 48* | 50* | 28* | 18
COc1ccc(C(=O)Nc2ccc(N3CCOCC3)cc2)cc1S(=O)(=O)N1CCOCC1 | x | 1 | x | -20 | -5 | x | x | x | x
CCc1c(-c2cccc(Br)c2)ncn1CCc1ccccc1OC | x | 28 | x | 29 | 4 | x | x | x | x
